SENP7 inh – SENP7 protease inhibitors, primary screen, biochemical, luminescence, uHTS; Sentrin-specific protease 7 (Homo sapiens), Q9BQF6; 330,000 tested, 1.5% active; inhibition, % at 5 µM; recombinant SENP7, Z-RLRGG-aminoluciferin luminescence, 40 min; AID 434973, 2010;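 active = inhibition above about 50% at the single test dose, limit read from the data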;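 also: plate controls were DMSO with enzyme for no effect and no enzyme buffer wells for full effect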
Target sequence (Q9BQF6 706-1050 limits assumed): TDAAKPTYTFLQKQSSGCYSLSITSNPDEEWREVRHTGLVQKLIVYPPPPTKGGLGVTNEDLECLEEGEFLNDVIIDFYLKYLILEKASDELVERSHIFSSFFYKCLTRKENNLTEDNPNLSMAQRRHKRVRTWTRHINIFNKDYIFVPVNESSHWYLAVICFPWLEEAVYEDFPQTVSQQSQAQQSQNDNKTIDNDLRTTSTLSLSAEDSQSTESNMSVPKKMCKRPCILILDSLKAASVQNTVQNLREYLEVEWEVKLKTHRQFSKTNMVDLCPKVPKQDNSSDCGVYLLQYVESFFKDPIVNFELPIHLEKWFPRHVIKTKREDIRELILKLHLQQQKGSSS
SENP1 inh – human SENP1 catalytic domain inhibitors, primary screen, biochemical, FRET, uHTS. AID 624204, 2012. inhibition, % at 10 µM. recombinant SENP1 catalytic domain, CyPet-SUMO1-YPet FRET cleavage. 360,000 tested, 0.21% active. Sentrin-specific protease 1 (Homo sapiens), Q9P0U3;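 active = inhibition at least 30% at 10 µM, raw YFP signal under a set limit, fluorescence ratio 0.5 to 1.5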;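 also: 0% = enzyme with DMSO and 100% = no enzyme wells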
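Compound: 10 µM single point, 0.5% DMSO; Test system: hSENP1 catalytic domain, recombinant; Timing: 50 min reaction at room temperature; Technique: FRET, CFP and YFP emission; Control set: no-enzyme wells low, DMSO-plus-enzyme wells high control.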
SENP8 block-1 – human SENP8 protease inhibitors, primary screen, biochemical, fluorescence, Nedd8 protein substrate, uHTS; recombinant SENP8; Sentrin-specific protease 8 (Homo sapiens), Q96LD8; 360,000 tested, 0.64% active; inhibition, % at 20 µM; in the data active = inhibition mostly above about 40%, no sharp cut-off; inactive = mostly below about 27%
SENP8 block-2 – SENP8 protease inhibitors, primary screen, biochemical, luminescence; purified SENP8, Z-RLRGG-aminoluciferin cleavage; AID 2540, 2010; inhibition, % at 10 µM; Sentrin-specific protease 8 (Homo sapiens), Q96LD8; 330,000 tested, 1.2% active; in the data active = inhibition above about 50%
SENP6 block – SENP6 protease inhibitors, primary screen, biochemical, luminescence, uHTS; inhibition, % at 10 µM; Sentrin-specific protease 6 (Homo sapiens), Q9GZR1; AID 2599, 2010; Recombinant SENP6 catalytic domain, aminoluciferin luminescence; 330,000 tested, 1.8% active;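 active = inhibition above about 50% at the single tested dose, limit read from the data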;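 also: plate controls were DMSO wells with enzyme for no effect and DMSO wells lacking enzyme for full effect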
SENP8 confirm – SENP8 protease inhibitors, retest, confirmation, biochemical, luminescence, single concentration | shares compounds with SENP7 inh | Recombinant SENP8, Z-RLRGG-aminoluciferin luminescence, 60 min | inhibition, % at 12.5 µM | 6,200 tested, 40% active;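 active = mean inhibition across replicates above about 50%, limit read from the data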
SENP6 conf – SENP6 protease inhibitors, confirmation, biochemical, luminescence, single concentration. inhibition, % at 12.5 µM. recombinant SENP6, Z-RLRGG-aminoluciferin luminescence. shares compounds with SENP7 inh. 6,200 tested, 58% active. AID 488915, 2010
SENP7 confirm – SENP7 protease inhibitors, retest, confirmation, biochemical, luminescence, single concentration | shares compounds with SENP7 inh | inhibition, % at 12.5 µM | 6,200 tested, 69% active | AID 488917, 2010 | recombinant SENP7, Z-RLRGG-aminoluciferin luminescence, 40 min
Casp3 select – caspase-3 protease inhibitors, confirmation, selectivity assay for SENP inhibitor project, biochemical, single concentration | 6,200 tested, 60% active | AID 488918, 2010 | purified caspase-3, Z-DEVD-aminoluciferin luminescence, 60 min | shares compounds with SENP7 inh | inhibition, % at 12.5 µM;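 active = mean inhibition above about 50%, limit read from the data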;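 also: plate controls were enzyme with DMSO for no effect and wells without caspase-3 for full effect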
Target sequence (P42574 28-227 limits assumed): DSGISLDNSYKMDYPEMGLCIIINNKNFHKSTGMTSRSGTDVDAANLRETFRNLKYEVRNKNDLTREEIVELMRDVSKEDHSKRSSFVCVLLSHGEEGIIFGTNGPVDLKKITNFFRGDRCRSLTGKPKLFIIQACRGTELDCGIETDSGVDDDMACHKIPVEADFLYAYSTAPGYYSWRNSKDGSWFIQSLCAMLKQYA
SENP luc ctr – luminescence interference (SENP counter-screen) | shares compounds with SENP7 inh | Pre-incubated SENP8/Z-RLRGG-aminoluciferin, luciferase luminescence interference | inhibition, % at 12.5 µM | 6,200 tested, 39% active | AID 488919;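 active = mean inhibition above about 50% when retested at one dose, limit read from the data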;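 also: plate controls were DMSO wells with completed reaction for no effect and substrate without enzyme for full effect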
* = called active by the depositor; i = inactive; x = no result shown. In the library only some 2.5% were active in any assay of this set; here they are far more common.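 The calls were made as follows, unless noted: active = mean inhibition above about 50% in the one-dose retest (limit read from the data); inactive = the rest.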

SMILES | SENP7 inh | SENP1 inh | SENP8 block-1 | SENP8 block-2 | SENP6 block | SENP8 confirm | SENP6 conf | SENP7 confirm | Casp3 select | SENP luc ctr
COc1ccc(N(C)S(=O)(=O)c2c(C)noc2C)c(OC)c1 | -2 | 1 | 0 | 2 | 3 | x | x | x | x | x
Cc1c(C(=O)O)[nH]c2c1C(=O)CC(c1ccc(Cl)cc1)C2 (centres undefined) | 90* | 0 | 8 | 5 | -7 | 7 | 5 | -2 | -2 | -5
COc1ccc(/C(C)=N/NC(=O)CNC(=O)/C=C\c2ccccc2OC)c(OC)c1 | 9 | 2 | -76 | -4 | -9 | x | x | x | x | x
Cc1nc(C)c(-c2csc(Nc3ncccc3C)n2)s1 | 59* | 2 | 5 | 61* | 67* | 52* | 60* | 86* | 50 | 25
CC(=O)N=c1sc2ccccc2n1C | -6 | -1 | 14 | -6 | 4 | x | x | x | x | x
Cc1ccc(C(C)C)cc1-n1nnc(-c2cccc(Cc3ccc4ccccc4c3)c2)c1C(C)O (centres undefined) | x | 1 | 8 | x | x | x | x | x | x | x
O=C(O)CN1C(=O)/C(=C\c2ccc(OC(=O)c3ccco3)cc2)SC1=S | 1 | 39* | 17 | 59* | 71* | 66* | 62* | 79* | 83* | 69*
Cc1ccc2c(c1)sc(=NC(=O)C1CC1)n2C | 6 | 2 | -5 | -6 | 14 | x | x | x | x | x
O=C(Nc1nccs1)c1ccc2ccccc2n1 | 70* | -4 | 0 | 53* | 69* | 64* | 64* | 90* | 80* | 63*
CSc1cccc(NC(=O)c2cnn3ccccc23)c1 | 71* | 2 | -18 | 49 | 76* | 72* | 70* | 91* | 65* | 72*
CCCCSc1nnc(CSc2nc3nc(C)cc(C)n3n2)o1 | 78* | 3 | 10 | -4 | -37 | 7 | 8 | -6 | -1 | 0
Nc1nc(CSc2n[nH]c(-c3ccccc3)n2)nc(Nc2ccccc2)n1 | 1 | 3 | 22 | -1 | 0 | x | x | x | x | x
O=C(COc1ccccc1)N1CCN(C(=O)c2ccccc2F)CC1 | -9 | 0 | 1 | -10 | -25 | x | x | x | x | x
Cc1cc(C(=O)Nc2ccc([N+](=O)[O-])cn2)cs1 | 51* | 2 | 2 | 28 | 51* | 28 | 41 | 77* | 75* | 12
CC1CN(C2=Nc3cccc4cccc2c34)CC(C)O1 (centres undefined) | 10 | -40 | -66 | 21 | 45 | x | x | x | x | x
O=C1CC2(CCN(C(=O)COc3ccc(Cl)cc3)CC2)Oc2ccccc21 | 3 | 2 | -15 | -1 | -9 | x | x | x | x | x
O=Nc1ccc(NOC(=O)c2ccccc2)cc1 | 46 | 2 | 19 | -29 | 88* | 15 | -12 | 103* | 15 | 8
O=C(NC(=S)Nc1ccc2c(c1)OCCO2)c1ccccc1 | 25 | 0 | 12 | 49 | 76* | 59* | 61* | 88* | 54* | 59*
O=C(CN1C2=NCCCN2c2ccccc21)c1ccc(Cl)cc1Cl | 7 | 2 | 12 | -5 | -17 | x | x | x | x | x
O=C(Nc1nc2ccccc2[nH]1)c1ccccc1F | 99* | -1 | 10 | 97* | 96* | 2 | 99* | 102* | 98* | 97*
O=C(CCCN1C(=O)/C(=C/c2ccccc2Cl)SC1=S)N1CCOCC1 | 88* | 1 | 8 | 86* | 80* | 32 | 55* | 64* | 63* | 34
Cc1cc(C(=O)COC(=O)c2ccccc2O)c(C)n1Cc1cccs1 | 95* | 0 | -8 | 93* | 92* | 93* | 98* | 101* | 93* | 51*
Cc1ccnc(Nc2nc3ccccc3o2)n1 | 73* | 1 | 12 | 67* | 77* | -26 | 54* | 88* | 90* | 50
O=S(=O)(/N=C(/Nc1nc2ccccc2s1)c1ccccc1)c1ccccc1 | 15 | 2 | -8 | 60* | 72* | 1 | 7 | 9 | 12 | 23
Cc1ccc(NC(=O)Cn2nnc(C(=O)NCc3ccc(Cl)cc3)c2N)cc1F | 6 | -1 | 15 | 3 | 1 | x | x | x | x | x
SMILES | SENP7 inh | SENP1 inh | SENP8 block-1 | SENP8 block-2 | SENP6 block | SENP8 confirm | SENP6 conf | SENP7 confirm | Casp3 select | SENP luc ctr
O=[N+]([O-])c1ccc(N2CCN(S(=O)(=O)c3ccc(Cl)cc3)CC2)cc1NCc1cccnc1 | 11 | -1 | 39 | 6 | 0 | x | x | x | x | x
Cc1ccc(C(=O)CC(=O)c2ccccc2)cc1 | 66* | 0 | 20 | 70* | 75* | -4 | 66* | 91* | 50* | 44
COc1ccccc1/C=C1\Cc2ccccc2C1=O | x | -25 | -169 | x | x | x | x | x | x | x
Cc1c(N)cccc1[N+](=O)[O-] | 7 | -2 | 0 | 5 | 4 | x | x | x | x | x
CC1(C)Cc2c(sc(NC(=O)c3ccccc3)c2C(=O)O)CO1 | 44 | -2 | -49 | 64* | -16 | 77* | 69* | 86* | 82* | 59*
CNC(=O)C1CC(=O)N(c2ccc(OCC(=O)NCc3ccccc3)cc2)C1 (centres undefined) | -4 | 0 | 12 | 2 | -19 | x | x | x | x | x
CC(=O)Nc1ccc2oc(-c3ccccc3Br)nc2c1 | 59* | 1 | -222 | 58* | 84* | 81* | 76* | 90* | 68* | 65*
COc1ccccc1NC(=O)N(C)C[C@H]1Oc2ncc(C#CCN(C)C)cc2C(=O)N([C@H](C)CO)C[C@H]1C | x | -1 | 12 | x | x | x | x | x | x | x
O=c1c2ccccc2sc2ccc(C#CC3(O)CCCCC3)cc12 | 97* | -93 | -260 | 96* | 98* | 97* | 99* | 102* | 97* | 44
Cc1ccc(N2C(=O)c3ccccc3C2=O)cc1 | -11 | 1 | 16 | -3 | 3 | x | x | x | x | x
CN(C)c1ccnc2sc3c(SCc4ccc(Cl)cc4)ncnc3c12 | 58* | -27 | -101 | -9 | 2 | -2 | 5 | 3 | 19 | 9
